# Data reported in ChEMBL document CHEMBL1122744, “2-Chloroethyl (methylsulfonyl)methanesulfonate and related (methylsulfonyl)methanesulfonates. Antineoplastic activity in vivo” (J Med Chem, 1984).
# Columns and labels:
# Mus musculus [1] = assay: Median survival time of the treated control groups, in which there are no 30-day survivors at dose 6 mg/kg in exp1; assay type: functional
# Mus musculus [2] = assay: Median survival time of the untreated control groups, in which there are no 30-day survivors at dose 6 mg/kg in exp1; assay type: functional
# Mus musculus [3] = assay: Mortality by day 5 expressed as number of mice died to the total treated at dose 25 mg/kg in exp2; 4/6; assay type: ADME, organism-based; design: dose 25 mg/kg; conditions: in vivo
# Mus musculus [4] = assay: Median survival time of the treated control groups, in which there are no 30-day survivors at dose 12 mg/kg in exp1; assay type: functional
# Mus musculus [5] = assay: Median survival time of the treated control groups, in which there are no 30-day survivors at dose 12 mg/kg in exp2; assay type: functional
# [6] = Ratio of median survival times for non-survivors at dose 12 mg/kg in exp2; assay type: functional
# Outline: (§1)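 Mice were inoculated ip with 10^6 P388 leukemia cells on day 0. Groups of six (occasionally five) were dosed ip qd on days 1–5 with fresh suspensions; 30 mice served as untreated controls. Deaths were recorded daily up to day 60. T/C% compares the median survival of treated non-survivors (<60 days) with the control median. Medians used grouped data when there were no 30-day survivors, otherwise ungrouped data. t = toxic.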
# [7] = Ratio of median survival times for non-survivors at dose 6 mg/kg in exp1; assay type: functional
# Mus musculus [8] = assay: Median survival time of the untreated control groups, in which there are no 30-day survivors at dose 25 mg/kg in exp2; assay type: functional
# Mus musculus [9] = assay: Mortality by day 5 expressed as number of mice died to the total treated at dose 6 mg/kg in exp2; 0/6; assay type: ADME, organism-based; design: dose 6 mg/kg; conditions: in vivo
# Mus musculus [10] = assay: Mortality by day 5 expressed as number of mice died to the total treated at dose 25 mg/kg in exp1; 0/6; assay type: ADME, organism-based; design: dose 25 mg/kg; conditions: in vivo
# Mus musculus [11] = assay: Change in weight by day 5, obtained by subtracting treated groups of animals minus control groups of animals at dose 12 mg/kg in exp1; assay type: functional
# Outline: (§2)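 Mice were inoculated ip with 10^6 P388 leukemia cells on day 0, when treated and control mice weighed 19–22 g. Treatment was given ip once daily on days 1–5, within about 5 min of preparing the solution or suspension. Groups of six (occasionally five) were treated, with 30 untreated inoculated mice as controls. The day-5 weight change is the mean treated change minus the mean control change.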
# [12] = Ratio of median survival times for non-survivors at dose 6 mg/kg in exp2; assay type: functional
# Mus musculus [13] = assay: Median survival time of the untreated control groups, in which there are no 30-day survivors at dose 12 mg/kg in exp1; assay type: functional
# Mus musculus [14] = assay: Mortality by day 5 expressed as number of mice died to the total treated at dose 25 mg/kg in exp1; 6/6; assay type: ADME, organism-based; design: dose 25 mg/kg; conditions: in vivo
# Mus musculus [15] = assay: Change in weight by day 5, obtained by subtracting treated groups of animals minus control groups of animals at dose 6 mg/kg in exp2; assay type: functional
# Outline: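 Mice were inoculated ip with 10^6 P388 leukemia cells on day 0 and weighed 19–22 g that day. Compound was given ip once daily on days 1–5, within about 5 min of preparing the solution or suspension, to groups of six (occasionally five). Thirty inoculated untreated mice served as controls. The value is the average weight change of treated mice minus that of controls on day 5.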
# [16] = Ratio of median survival times for non-survivors at dose 12 mg/kg in exp1; assay type: functional; outline: as §1
# Mus musculus [17] = assay: Mortality by day 5 expressed as number of mice died to the total treated at dose 6 mg/kg in exp1; 0/5; assay type: ADME, organism-based; design: dose 6 mg/kg; conditions: in vivo
# Mus musculus [18] = assay: Change in weight by day 5, obtained by subtracting treated groups of animals minus control groups of animals at dose 12 mg/kg in exp2; assay type: functional; outline: as §2
# Mus musculus [19] = assay: Mortality by day 5 expressed as number of mice died to the total treated at dose 12 mg/kg in exp2; 1/6; assay type: ADME, organism-based; design: dose 12 mg/kg; conditions: in vivo
# Mus musculus [20] = assay: Median survival time of the untreated control groups, in which there are no 30-day survivors at dose 6 mg/kg in exp2; assay type: functional
# Mus musculus [21] = assay: Median survival time of the treated control groups, in which there are no 30-day survivors at dose 6 mg/kg in exp2; assay type: functional
# Mus musculus [22] = assay: Mortality by day 5 expressed as number of mice died to the total treated at dose 12 mg/kg in exp1; 0/6; assay type: ADME, organism-based; design: dose 12 mg/kg; conditions: in vivo
# Mus musculus [23] = assay: Change in weight by day 5, obtained by subtracting treated groups of animals minus control groups of animals at dose 25 mg/kg in exp2; assay type: functional; outline: as §2
# [24] = Ratio of median survival times for non-survivors at dose 25 mg/kg in exp1; t= toxic; assay type: ADME, organism-based; design: dose 25 mg/kg; conditions: in vivo
# Mus musculus [25] = assay: Change in weight by day 5, obtained by subtracting treated groups of animals minus control groups of animals at dose 6 mg/kg in exp1.; assay type: functional; outline: as §2
# Mus musculus [26] = assay: Median survival time of the untreated control groups, in which there are no 30-day survivors at dose 25 mg/kg in exp1; assay type: functional
# [27] = Ratio of median survival times for non-survivors at dose 25 mg/kg in exp2; t= toxic; assay type: ADME, organism-based; design: dose 25 mg/kg; conditions: in vivo
# [28] = Median survival time of the untreated control groups, in which there are no 30-day survivors at dose 12 mg/kg in exp2; assay type: functional
smiles,measurement,setting,value
COS(=O)(=O)CS(C)(=O)=O,Median survival time,Mus musculus [1],14.5
same,Median survival time,Mus musculus [2],10.7
same,Mortality,Mus musculus [3],4
same,Median survival time,Mus musculus [4],14
same,Median survival time,Mus musculus [5],13.7
same,Ratio,[6],128
same,Ratio,[7],135
same,Median survival time,Mus musculus [8],10.7
same,Mortality,Mus musculus [9],0
same,Mortality,Mus musculus [10],0
same,Change in weight,Mus musculus [11],-4.1
same,Ratio,[12],125
same,Median survival time,Mus musculus [13],10.7
same,Mortality,Mus musculus [14],6
same,Change in weight,Mus musculus [15],-0.8
same,Ratio,[16],130
same,Mortality,Mus musculus [17],0
same,Change in weight,Mus musculus [18],-2.8
same,Mortality,Mus musculus [19],1
same,Median survival time,Mus musculus [20],10.7
same,Median survival time,Mus musculus [21],13.4
same,Mortality,Mus musculus [22],0
same,Change in weight,Mus musculus [23],-2.8
same,Ratio,[24],Toxic
same,Change in weight,Mus musculus [25],0
same,Median survival time,Mus musculus [26],10.7
same,Ratio,[27],Toxic
same,Median survival time,[28],10.7
